Several values for one entry are separate records, joined by “and”; a condition that tells them apart may be missing. Equal entries are not always repeated.
Test system: Escherichia coli
Test: Compound was evaluated for the inhibition of growth of methotrexate resistant (MB1428) strain of Escherichia coli cells; d=values could not be determined due to solubility problems encountered with these congener
Format: functional, organism-based
How it was run: (§1)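 E. coli cultures kept on nutrient agar slants. Inoculum from two serial 24 h, 37 °C transfers in glucose-salts medium with 0.6% vitamin-free acid-hydrolyzed casein, washed twice, then diluted to about 15 cells/mL. Each 10 mL tube held basal medium, 25% glucose solution (1 mL) and inhibitor dissolved in water or 0.04 M HCl, diluted in sterile water. C = molar concentration giving 50% culture inhibition.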

SMILES | Log 1/C
CCCCCCCCOc1c(OC)cc(Cc2cnc(N)nc2N)cc1OC | Not detected
CCCCCCCCOc1cc(Cc2cnc(N)nc2N)ccc1OC | Not detected

Molecular target: T1, Dihydrofolate reductase type 1 (Escherichia coli) (UniProt P00382)
T1 sequence (whole entry): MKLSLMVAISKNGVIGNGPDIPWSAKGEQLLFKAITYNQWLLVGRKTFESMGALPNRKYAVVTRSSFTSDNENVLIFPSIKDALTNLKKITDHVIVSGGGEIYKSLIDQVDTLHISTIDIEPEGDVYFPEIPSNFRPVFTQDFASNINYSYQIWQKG

Log 1/Ki app | SMILES
6.06 | CC(C)(C)c1cccc(OCc2cccc(N3C(N)=NC(N)=NC3(C)C)c2)c1
6.17 | CC1(C)N=C(N)N=C(N)N1c1cccc(COc2cccc(NC(=N)S)c2)c1
6.15 | CC1(C)N=C(N)N=C(N)N1c1cccc(OCc2ccc(Cl)c(Cl)c2)c1
6.27 | Cc1cccc(OCc2cccc(N3C(N)=NC(N)=NC3(C)C)c2)c1
6.19 | CC1(C)N=C(N)N=C(N)N1c1cccc(COc2cccc(CO)c2)c1
6.57 | Cc1cccc(SCc2cccc(N3C(N)=NC(N)=NC3(C)C)c2)c1
5.95 | CCc1cccc(OCc2cccc(N3C(N)=NC(N)=NC3(C)C)c2)c1
5.85 | CCCCCCCCCCCCCCOc1cccc(N2C(N)=NC(N)=NC2(C)C)c1
6.19 | CCCCCCCCCCCOc1cccc(N2C(N)=NC(N)=NC2(C)C)c1
6.02 | COc1cccc(OCc2cccc(N3C(N)=NC(N)=NC3(C)C)c2)c1
5.92 | CCOCc1cccc(N2C(N)=NC(N)=NC2(C)C)c1
6.05 | CC1(C)N=C(N)N=C(N)N1c1cccc(COc2cccc(C#N)c2)c1
5.88 | CCCCCCCCCCCCOc1cccc(N2C(N)=NC(N)=NC2(C)C)c1
5.91 | CC1(C)N=C(N)N=C(N)N1c1cccc(COc2cccc(NC(N)=O)c2)c1
6.01 | CC1(C)N=C(N)N=C(N)N1c1cccc(COc2cccc(Cl)c2)c1

Test system: Escherichia coli
Test: Inhibition of growth of methotrexate-resistant (MB1428) strain of Escherichia coli cells.
Format: functional
How it was run: as §1

SMILES | Log 1/C
CC1(C)N=C(N)N=C(N)N1c1ccc(Cl)cc1 [CYCLOGUANIL] | 2.5
CCc1nc(N)nc(N)c1-c1ccc(Cl)cc1 [PYRIMETHAMINE] | 3.56
Nc1ncc(Cc2ccccc2)c(N)n1 | 2.92
Nc1ncc(Cc2ccc([N+](=O)[O-])cc2)c(N)n1 | 3.43
CC1(C)N=C(N)N=C(N)N1c1cccc(S(=O)(=O)F)c1 | 2
Cc1cccc(Cc2cnc(N)nc2N)c1 | 3.29
Nc1ncc(Cc2cccc(Cl)c2)c(N)n1 | 3.46
COc1ccc(OC)c(Cc2cnc3nc(N)nc(N)c3c2C)c1 [PIRITREXIM] | 4.56
COCCOc1ccc(Cc2cnc(N)nc2N)cc1 | 3.11
CCCCCCOc1cccc(Cc2cnc(N)nc2N)c1 | 4.53
COc1ccc(Cc2cnc(N)nc2N)cc1OC [DIAVERIDINE] | 4.46
COc1cc(Cc2cnc(N)nc2N)cc(OC)c1 | 4.55
COCCOc1cccc(Cc2cnc(N)nc2N)c1 | 2.92
C=C(C)c1c(OC)cc(Cc2cnc(N)nc2N)cc1OC | 5.66
CC(=O)Nc1ccc(Cc2cnc(N)nc2N)cc1 | 3.03
CCCCOc1ccc(Cc2cnc(N)nc2N)cc1 | 4.01

SMILES | Log 1/C
COCc1cccc(Cc2cnc(N)nc2N)c1 | 2.98
Nc1ncc(Cc2ccc(Br)cc2)c(N)n1 | 3.69
COc1cc(Cc2cnc(N)nc2N)cc(OC)c1OC [TRIMETHOPRIM] | 5.34
CCCCCCCCOc1cccc(Cc2cnc(N)nc2N)c1 | 4.41
CC1(C)N=C(N)N=C(N)N1c1cccc(OCCOc2cccc(C(F)(F)F)c2)c1 | 4.14
Cc1nc(N)nc(N)c1-c1ccc(Cl)c(Cl)c1 [METOPRINE] | 4.35
CCCCCCOc1ccc(Cc2cnc(N)nc2N)cc1 | 4.55
COc1cc(Cc2cnc(N)nc2N)cc(OC)c1SC [METIOPRIM] | 5.66
CN(Cc1cnc2nc(N)nc(N)c2n1)c1ccc(C(=O)N[C@@H](CCC(=O)O)C(=O)O)cc1 [METHOTREXATE] | 2.7
COc1cc(Cc2cnc(N)nc2N)cc(OC)c1Br [BRODIMOPRIM] | 5.69
CN(C)c1ccc(Cc2cnc(N)nc2N)cc1 | 3.46
CS(=O)(=O)Oc1cccc(Cc2cnc(N)nc2N)c1 | 3.35
COCCOc1c(OC)cc(Cc2cnc(N)nc2N)cc1OC [TETROXOPRIM] | 4.72
COc1ccc(Cc2cnc(N)nc2N)cc1 | 3.46 and 3.7
CCCCCCCOc1cccc(Cc2cnc(N)nc2N)c1 | 4.84
Nc1ncc(Cc2cccc(O)c2)c(N)n1 | 2.94

Test system: Escherichia coli
Test: Compound was evaluated for the inhibition of growth of methotrexate sensitive (MB1417) strain of Escherichia coli cells; d=values could not be determined due to solubility problems encountered with these congener
Format: functional, organism-based
How it was run: as §1

SMILES | Log 1/C
CCCCCCCCOc1cccc(Cc2cnc(N)nc2N)c1 | Not detected

Test system: Escherichia coli
Test: The compound was evaluated for the inhibition of growth of methotrexate resistant (MB1428) strain of Escherichia coli cells; d=values could not be determined due to solubility problems encountered with these congener
Format: functional, organism-based

SMILES | Log 1/C
CCOc1cc(Cc2cnc(N)nc2N)ccc1OCc1ccccc1 | Not detected

Test system: Escherichia coli
Test: Inhibition of growth of methotrexate sensitive (MB1417) strain of Escherichia coli cells
Format: functional
How it was run: as §1

SMILES | Log 1/C
CC(C)(C)c1cccc(OCc2cccc(N3C(N)=NC(N)=NC3(C)C)c2)c1 | 4.1
CC1(C)N=C(N)N=C(N)N1c1cccc(OCc2ccc(Cl)c(Cl)c2)c1 | 4.13
Cc1cccc(OCc2cccc(N3C(N)=NC(N)=NC3(C)C)c2)c1 | 3.27
CC1(C)N=C(N)N=C(N)N1c1cccc(COc2cccc(CO)c2)c1 | 2.38
Cc1cccc(SCc2cccc(N3C(N)=NC(N)=NC3(C)C)c2)c1 | 3.87
CCc1cccc(OCc2cccc(N3C(N)=NC(N)=NC3(C)C)c2)c1 | 3.67
CCCCCCCCCCCOc1cccc(N2C(N)=NC(N)=NC2(C)C)c1 | 5.5
CC1(C)N=C(N)N=C(N)N1c1cccc(OCC23CC4CC(CC(C4)C2)C3)c1 | 4.49
COc1cccc(OCc2cccc(N3C(N)=NC(N)=NC3(C)C)c2)c1 | 3.21
CC1(C)N=C(N)N=C(N)N1c1cccc(COc2cccc(C#N)c2)c1 | 2.74
CCCCOc1cccc(N2C(N)=NC(N)=NC2(C)C)c1 | 3.29
CC1(C)N=C(N)N=C(N)N1c1cccc(CSc2ccccc2)c1 | 3.39

Test system: Escherichia coli
Test: Inhibition of growth of methotrexate resistant (MB1428) strain of Escherichia coli cells
Format: functional
How it was run: as §1

SMILES | Log 1/C
CC(C)(C)c1cccc(OCc2cccc(N3C(N)=NC(N)=NC3(C)C)c2)c1 | 4.19
CC1(C)N=C(N)N=C(N)N1c1cccc(OCc2ccc(Cl)c(Cl)c2)c1 | 4.01
Cc1cccc(OCc2cccc(N3C(N)=NC(N)=NC3(C)C)c2)c1 | 3.41
CC1(C)N=C(N)N=C(N)N1c1cccc(COc2cccc(CO)c2)c1 | 2.51
Cc1cccc(SCc2cccc(N3C(N)=NC(N)=NC3(C)C)c2)c1 | 3.76
CCc1cccc(OCc2cccc(N3C(N)=NC(N)=NC3(C)C)c2)c1 | 3.98
CCCCCCCCCCCOc1cccc(N2C(N)=NC(N)=NC2(C)C)c1 | 5.5
CC1(C)N=C(N)N=C(N)N1c1cccc(OCC23CC4CC(CC(C4)C2)C3)c1 | 4.63
COc1cccc(OCc2cccc(N3C(N)=NC(N)=NC3(C)C)c2)c1 | 3.26
CC1(C)N=C(N)N=C(N)N1c1cccc(COc2cccc(C#N)c2)c1 | 3.02
CCCCOc1cccc(N2C(N)=NC(N)=NC2(C)C)c1 | 3.49
CC1(C)N=C(N)N=C(N)N1c1cccc(CSc2ccccc2)c1 | 3.52

Test system: Escherichia coli
Test: Inhibition of growth of methotrexate-sensitive (MB1417) strain of Escherichia coli cells.
Format: functional
How it was run: as §1

SMILES | Log 1/C
CC1(C)N=C(N)N=C(N)N1c1ccc(Cl)cc1 [CYCLOGUANIL] | 2.47
CCc1nc(N)nc(N)c1-c1ccc(Cl)cc1 [PYRIMETHAMINE] | 4.21
Nc1ncc(Cc2ccccc2)c(N)n1 | 4.28
Nc1ncc(Cc2ccc([N+](=O)[O-])cc2)c(N)n1 | 4.53
CC1(C)N=C(N)N=C(N)N1c1cccc(S(=O)(=O)F)c1 | 2.5
Cc1cccc(Cc2cnc(N)nc2N)c1 | 4.91
Nc1ncc(Cc2cccc(Cl)c2)c(N)n1 | 4.92
CCCCCCCCOc1c(OC)cc(Cc2cnc(N)nc2N)cc1OC | 5.18
CCCCCCCCOc1cc(Cc2cnc(N)nc2N)ccc1OC | 4.91
COc1ccc(OC)c(Cc2cnc3nc(N)nc(N)c3c2C)c1 [PIRITREXIM] | 5.95
COCCOc1ccc(Cc2cnc(N)nc2N)cc1 | 4.61
CCCCCCOc1cccc(Cc2cnc(N)nc2N)c1 | 4.81
COc1ccc(Cc2cnc(N)nc2N)cc1OC [DIAVERIDINE] | 6.08
COc1cc(Cc2cnc(N)nc2N)cc(OC)c1 | 6.08
COCCOc1cccc(Cc2cnc(N)nc2N)c1 | 4.33
C=C(C)c1c(OC)cc(Cc2cnc(N)nc2N)cc1OC | 6.63
CC(=O)Nc1ccc(Cc2cnc(N)nc2N)cc1 | 4.08

SMILES | Log 1/C
CCCCOc1ccc(Cc2cnc(N)nc2N)cc1 | 4.76
COCc1cccc(Cc2cnc(N)nc2N)c1 | 4.68
Nc1ncc(Cc2ccc(Br)cc2)c(N)n1 | 5.12
COc1cc(Cc2cnc(N)nc2N)cc(OC)c1OC [TRIMETHOPRIM] | 6.61
CC1(C)N=C(N)N=C(N)N1c1cccc(OCCOc2cccc(C(F)(F)F)c2)c1 | 4.01
Cc1nc(N)nc(N)c1-c1ccc(Cl)c(Cl)c1 [METOPRINE] | 4.24
CCCCCCOc1ccc(Cc2cnc(N)nc2N)cc1 | 4.79
COc1cc(Cc2cnc(N)nc2N)cc(OC)c1SC [METIOPRIM] | 6.97
CN(Cc1cnc2nc(N)nc(N)c2n1)c1ccc(C(=O)N[C@@H](CCC(=O)O)C(=O)O)cc1 [METHOTREXATE] | 3.76
COc1cc(Cc2cnc(N)nc2N)cc(OC)c1Br [BRODIMOPRIM] | 6.67
CN(C)c1ccc(Cc2cnc(N)nc2N)cc1 | 4.94
CS(=O)(=O)Oc1cccc(Cc2cnc(N)nc2N)c1 | 4.59
CCOc1cc(Cc2cnc(N)nc2N)ccc1OCc1ccccc1 | 5.04
COCCOc1c(OC)cc(Cc2cnc(N)nc2N)cc1OC [TETROXOPRIM] | 5.83
COc1ccc(Cc2cnc(N)nc2N)cc1 | 5.24 and 4.77
CCCCCCCOc1cccc(Cc2cnc(N)nc2N)c1 | 4.88
Nc1ncc(Cc2cccc(O)c2)c(N)n1 | 4.35
